Data: ChEMBL document CHEMBL3621132, “Discovery of diazepane amide DORAs and 2-SORAs enabled by exploration of isosteric quinazoline replacements” (Bioorg Med Chem Lett, 2015)
One block for each molecule: values may come before it. Activity calls are given as the source filed them. The calls are words filed in the database; no cut-off is given here.

What was measured:
[1] = species on record: Homo sapiens; experiment: Selectivity ratio of IC50 for human orexin 1 receptor Ile408-Val mutant to IC50 for human orexin 2 receptor
[2] = target: T1, Orexin receptor type 2 (Homo sapiens, UniProt O43614); experiment: Antagonist activity at human orexin 2 receptor expressed in CHO cells assessed as inhibition of orexin-A-induced intracellular calcium level after 60 mins by FLIPR assay; format: functional, cell-based
T1 sequence (O43614 whole entry): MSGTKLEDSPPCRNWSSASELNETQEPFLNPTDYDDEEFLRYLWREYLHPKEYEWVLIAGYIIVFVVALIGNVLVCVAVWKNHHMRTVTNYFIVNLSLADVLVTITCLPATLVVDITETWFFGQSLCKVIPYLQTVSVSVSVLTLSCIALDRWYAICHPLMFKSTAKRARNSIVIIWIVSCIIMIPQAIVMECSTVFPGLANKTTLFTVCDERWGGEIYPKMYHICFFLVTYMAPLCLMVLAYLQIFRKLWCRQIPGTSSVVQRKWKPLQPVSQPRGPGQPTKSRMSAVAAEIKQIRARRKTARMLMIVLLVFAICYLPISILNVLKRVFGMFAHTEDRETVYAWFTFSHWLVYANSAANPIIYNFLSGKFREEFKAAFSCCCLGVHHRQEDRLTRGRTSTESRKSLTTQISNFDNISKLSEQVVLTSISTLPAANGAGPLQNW

[3] = target: Orexin receptor type 1 (Homo sapiens) (UniProt O43613); experiment: Binding affinity to human orexin 1 receptor expressed in CHO cells after 3 hrs by radioligand binding assay
[4] = target: Orexin receptor type 2 (Homo sapiens) (UniProt O43614); experiment: Antagonist activity at human orexin 2 receptor expressed in CHO cells assessed as inhibition of orexin-A-induced intracellular calcium level after 60 mins by FLIPR assay; conditions: 1 h
[5] = Clearance in dog at 0.125 mg/kg, iv; format: ADME, organism-based, Canis lupus familiaris; conditions: in vivo
Procedure, shortened: (§1)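 Intravenous PK in rat (2 mg/kg) and dog (0.125 or 0.5 mg/kg), vehicle 100% DMSO, n = 2. Clearance, Vdss and half-life were determined.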

[6] = Cmax in satellite rat sleep model at 30 mg/kg, po; format: ADME, organism-based; parameters: dose 30 mg/kg, route oral; conditions: in vivo
Procedure, shortened: (§2)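 Satellite rats from the sleep study were given 30 mg/kg orally as the free base in 20% Vitamin E TPGS in water (n = 3). Plasma AUC, Cmax and Tmax were measured over the sleep experiment.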

[7] = system: Rattus norvegicus; experiment: Anti-insomnia activity in rat sleep model assessed as increase in REM sleep at 30 mg/kg, po up to 2 hrs; format: functional, organism-based
[8] = species on record: Rattus norvegicus; experiment: Ex vivo receptor occupancy at human OX2R expressed in transgenic rat at plasma concentration of 0.35 uM; format: functional
[9] = AUC in satellite rat sleep model at 30 mg/kg, po; format: ADME, organism-based; conditions: in vivo; procedure, shortened: as §2
[10] = system: Rattus norvegicus; experiment: Anti-insomnia activity in rat sleep model assessed as increase in slow wave at 30 mg/kg, po up to 2 hrs; format: functional, organism-based
[11] = Tmax in satellite rat sleep model at 30 mg/kg, po; format: ADME, organism-based; conditions: in vivo; procedure, shortened: as §2
[12] = system: Rattus norvegicus; experiment: Anti-insomnia activity in rat sleep model assessed as reduction of active wake at 30 mg/kg, po up to 2 hrs; format: functional, organism-based
[13] = target: Orexin receptor type 2 (Homo sapiens) (UniProt O43614); experiment: Binding affinity to human orexin 2 receptor expressed in CHO cells after 3 hrs by radioligand binding assay
[14] = Cmax in rat at 10 mg/kg, po; format: ADME, organism-based; parameters: dose 10 mg/kg, route oral; conditions: in vivo
Procedure, shortened: (§3)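 Rats were dosed orally at 10 mg/kg in 100% PEG200 (n = 2), as the free base or the hydrochloride salt. AUC, Tmax, Cmax and bioavailability (F) were derived from plasma levels.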

[15] = AUC in rat at 10 mg/kg, po; format: ADME, organism-based; conditions: in vivo
[16] = Tmax in rat at 10 mg/kg, po; format: ADME, organism-based; conditions: in vivo; procedure, shortened: as §3
[17] = Volume of distribution at steady state in dog at 0.5 mg/kg, iv; format: ADME, organism-based, Canis lupus familiaris; conditions: in vivo, read-out: Vdss; procedure, shortened: as §1
[18] = AUC in dog at 3 mg/kg, po; format: ADME, organism-based, Canis lupus familiaris; conditions: in vivo
[19] = Cmax in mouse at 300 mg/kg, po; format: ADME, organism-based; parameters: dose 300 mg/kg, route oral; conditions: in vivo
Procedure, shortened: (§4)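 Mice were dosed orally at 300 mg/kg as the free base in 20% Vitamin E TPGS in water, during the active phase of the sleep study. Cmax and Tmax were taken from plasma.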

[20] = Half life in rat at 2 mg/kg, iv; format: ADME, organism-based; conditions: in vivo; procedure, shortened: as §1
[21] = Clearance in rat at 2 mg/kg, iv; format: ADME, organism-based; conditions: in vivo; procedure, shortened: as §1
[22] = system: P-glycoprotein; experiment: Permeability of the compound assessed as rat p-glycoprotein-mediated permeability ratio from basolateral to apical direction; format: ADME; conditions: not told
[23] = system: P-glycoprotein; experiment: Permeability of the compound assessed as human p-glycoprotein-mediated permeability ratio from basolateral to apical direction; format: ADME; conditions: not told
[24] = Plasma protein binding in human; format: ADME, cell-free; conditions: read-out: PPB (converted)
[25] = Plasma protein binding in dog; format: ADME, cell-free, Canis lupus familiaris; conditions: read-out: PPB (converted)
[26] = Tmax in mouse at 300 mg/kg, po; format: ADME, organism-based; conditions: in vivo; procedure, shortened: as §4
[27] = Tmax in dog at 3 mg/kg, po; format: ADME, organism-based, Canis lupus familiaris; conditions: in vivo
Procedure, shortened: (§5)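 Oral dosing in dogs at 3 mg/kg as the free base in 20% Vitamin E TPGS in water (n = 2). AUC, Tmax, Cmax and oral bioavailability were determined from plasma.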

[28] = Volume of distribution at steady state in rat at 2 mg/kg, iv; format: ADME, organism-based; conditions: in vivo, read-out: Vdss; procedure, shortened: as §1
[29] = Cmax in dog at 3 mg/kg, po; format: ADME, organism-based, Canis lupus familiaris; parameters: dose 3 mg/kg, route oral; conditions: in vivo; procedure, shortened: as §5
[30] = Plasma protein binding in rat; format: ADME, cell-free; conditions: read-out: PPB (converted)
[31] = Oral bioavailability in rat at 10 mg/kg; format: ADME, organism-based; conditions: in vivo; procedure, shortened: as §3
[32] = Clearance in dog at 0.5 mg/kg, iv; format: ADME, organism-based, Canis lupus familiaris; conditions: in vivo; procedure, shortened: as §1
[33] = Oral bioavailability in dog at 3 mg/kg; format: ADME, organism-based, Canis lupus familiaris; conditions: in vivo; procedure, shortened: as §5
[34] = Half life in dog at 0.5 mg/kg, iv; format: ADME, organism-based, Canis lupus familiaris; conditions: in vivo; procedure, shortened: as §1
[35] = Apparent permeability of the compound assessed […] by cell based assay; format: physicochemical
[36] = Lipophilicity, log D of the compound by HPLC analysis; format: physicochemical

Ratio IC50 [1]: 7
IC50 [2]: 245 nM
SMILES: COc1ncc(C(F)(F)F)c(N2CC[C@@H](C)N(C(=O)c3ccccc3-n3nccn3)CC2)n1

Ki [3]: 5.1 nM
IC50 [4]: 88 nM
IC50 [2]: 88 nM
SMILES: C[C@@H]1CCN(c2ncc(C(F)(F)F)c(Cl)n2)CCN1C(=O)c1ccccc1-n1nccn1

clearance [5]: 3 mL/min/kg
Cmax [6]: 2000 nM
AUC [9]: 4.5 µM·h
Tmax [11]: 78 min
SMILES: C[C@@H]1CCN(c2ncc3cc(F)ccc3n2)CCN1C(=O)c1ccccc1-n1nccn1
Activity [7]: Active
Activity [8]: 90%
Activity [10]: Active
Activity [12]: Active

clearance [5]: 3 mL/min/kg
Ki [3]: 6.3 nM
IC50 [4]: 21 nM
IC50 [2]: 21 nM
SMILES: COc1nc(N2CC[C@@H](C)N(C(=O)c3ccccc3-n3nccn3)CC2)ncc1C(F)(F)F
Ki [13]: 0.7 nM

Ki [3]: 3600 nM
IC50 [2]: 82 nM
SMILES: Cc1ncc(C)c(N2CC[C@@H](C)N(C(=O)c3ccccc3-n3nccn3)CC2)n1

clearance [5]: 15 mL/min/kg
Ki [3]: 0.7 nM
IC50 [4]: 140 nM
IC50 [2]: 140 nM
SMILES: Cc1ccc(-n2nccn2)c(C(=O)N2CCN(c3ncc(C(F)(F)F)c(Cl)n3)CC[C@H]2C)c1
Ki [13]: 0.6 nM

Ki [3]: 1100 nM
IC50 [4]: 72 nM
IC50 [2]: 72 nM
SMILES: C[C@@H]1CCN(c2nc(Cl)ncc2C(F)(F)F)CCN1C(=O)c1ccccc1-n1nccn1

Ki [3]: 760 nM
IC50 [2]: 42 nM
SMILES: Cc1cnc(Cl)nc1N1CC[C@@H](C)N(C(=O)c2ccccc2-n2nccn2)CC1
Ki [13]: 2.6 nM

Cmax [14]: 900 nM
AUC [15]: 1.2 µM·h
Tmax [16]: 24 min
Vd [17]: 0.8 L/kg
AUC [18]: 1.8 µM·h
Cmax [19]: 18000 nM
half-life [20]: 192 min
clearance [21]: 118 mL/min/kg
efflux ratio [22]: 1.5
efflux ratio [23]: 0.7
fraction unbound [24]: 0.05
fraction unbound [25]: 0.05
Tmax [26]: 60 min
Tmax [27]: 24 min
Vd [28]: 7 L/kg
Ki [3]: 1800 nM
Cmax [29]: 1300 nM
fraction unbound [30]: 0.12
bioavailability [31]: 35%
clearance [32]: 15 mL/min/kg
bioavailability [33]: 19%
half-life [34]: 54 min
Papp [35]: 34 ×10⁻⁶ cm/s
logD [36]: 2.8
IC50 [2]: 48 nM
SMILES: Cc1ncc(Cl)c(N2CC[C@@H](C)N(C(=O)c3ccccc3-n3nccn3)CC2)n1
Ki [13]: 3.6 nM
